The whole screen tested about 330,000 compounds, of which about 2,000 (0.61%) were called active.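 How the source made its calls: active means inhibition above that plate's mean sample inhibition plus 3 SD (cut at about 26% in these data); inactive means the rest.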 The list comes from a sample in which actives are over-represented; it also holds similar structures and randomly drawn compounds.

Usually inhibition stands for the relative decrease from the control value, in per cent.

This experiment in a line: nonselective Gq signaling inhibition in CHO cells – cell-based, fluorescence, Fluo-8 calcium dye, counter-screen for OX1R antagonist project, primary screen (AID 463079).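 Further: 0% = ATP-challenged DMSO wells and 100% = DMSO wells without ATP.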 The following applies: parental CHO-K1, ATP-induced calcium, Fluo-8 fluorescence; at 5.6 µM; stronger effect = higher value. The procedure, abridged:
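test system = CHO parental line | reagent = ATP stimulus | measured by = intracellular calcium via Fluo-8 no-wash fluorescent dye | control set = ATP and no-ATP DMSO wells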
(A counterscreen serves to expose hits that act by an unwanted route or on another target.)
`Cc1ccccc1C(=O)NC(=S)NC1CC1`: the inhibition was -11.8% (inactive).

Regarding `O=C(Nc1ccc2c(c1)OCCO2)c1cnccn1`, the inhibition is -2.07% (inactive).

For `O=C(NCC(=O)N1CCCC(C(F)(F)F)C1)c1ccccc1F` (stereo not drawn), the inhibition is -5.99% (inactive).

As for `CCOC(=O)c1c(C)[nH]c(C(=O)OCC(=O)c2ccc(OC)cc2OC)c1C`, the inhibition was -26.3% (inactive).

Regarding `O=C(Nc1cccc(F)c1)N1C2CCC1CC(O)(c1cccnc1)C2` (stereo not drawn), the inhibition is -8.22% (inactive).

As for `CC(=O)c1c(C)[nH]c(C(=O)COC(=O)c2cccc(S(=O)(=O)N(C)c3ccccc3)c2)c1C`, the inhibition is 74.8% (active).

Turning to `COC(=O)c1cc(Oc2ccc(S(=O)(=O)N3CCOCC3)cc2[N+](=O)[O-])cc(C(=O)OC)c1`, the inhibition is -3.52% (inactive).

In the case of `C=CCC1(CC=C)CCCN1C(=O)c1cc(COc2ccc(-n3cncn3)cc2)on1`, the inhibition was 66.2% (active).

As to `O=C(CC(O)(C(F)(F)F)C(F)(F)F)Nc1ccc(Cl)c(Cl)c1`, the inhibition is 72.5% (active).

Regarding `Cc1cccc(-c2nc3c(c(SCC(=O)N4CCOCC4)n2)CCCC3)c1`, the inhibition was -8.39% (inactive).

For the compound `O=c1cnnc(Nc2ccccc2)[nH]1`, the inhibition was -11.1% (inactive).

Regarding `O=C(CSc1nc(-c2ccccc2)cs1)Nc1cccc([N+](=O)[O-])c1`, the inhibition is -15.2% (inactive).

In the case of `C/C(=N\NC(=O)CNC(=O)C(c1ccccc1)c1ccccc1)c1ccc(C)cc1`, the inhibition was 30.7% (active).

With `COc1ccc(NS(=O)(=O)c2ccc(NC(=O)c3ccc(N(C)S(C)(=O)=O)cc3)cc2)cc1`, the inhibition is 31.2% (active).

Take `CC(=O)c1c(C)[nH]c(C(=O)COC(=O)c2cccs2)c1C`: the inhibition is -6.37% (inactive).

Turning to `Cc1cccc(NC(=O)c2cccnc2Cl)n1`, the inhibition was 1.32% (inactive).

With `CC(C)Sc1nnc([C@H](Cc2ccccc2)NC(=O)OC(C)(C)C)o1`, the inhibition was -15.8% (inactive).

As to `COC(=O)Nc1ncc(CN2CCCCC2)s1`, the inhibition is 0.87% (inactive).

As to `Cc1ccc(-c2nnn(CC(=O)N(CCO)C(C(=O)NC(C)(C)C)c3ccncc3)n2)cc1` (stereo not drawn), the inhibition is -17.6% (inactive).

`CCS(=O)(=O)c1ccc(O)c(NC(=O)COc2ccc(Cl)cc2)c1`: the inhibition was -4.26% (inactive).

For the compound `CCOC(=O)c1ccc(NC(=O)Cn2cnc3cc(C)c(C)cc32)cc1`, the inhibition was 56.1% (active).

As for `CCOC(=O)N1CCN(C(=O)c2ccc(S(=O)(=O)Nc3cccc(C(F)(F)F)c3)cc2)CC1`, the inhibition is 10.1% (inactive).

As for `CCOC(=O)C1CCCN(C(=O)c2cccc(S(=O)(=O)N3CCOCC3)c2)C1` (stereo not drawn), the inhibition is -2.51% (inactive).

Regarding `Oc1oc(-c2ccccc2Br)nc1/C=N/c1ccccn1`, the inhibition is 1.24% (inactive).

`CCC1(c2ccccc2)NC(=O)N(CC(=O)Nc2ccccc2C(=O)NC2CCCC2)C1=O` (stereo not drawn): the inhibition was -8.29% (inactive).

For `COc1ccc(-c2noc(CN(C)S(=O)(=O)c3ccc(C)cc3)n2)cc1`, the inhibition was 38.9% (active).

Take `COc1ccc(-c2noc(CCC(=O)N3CCN(c4cccc(C)c4)CC3)n2)cc1`: the inhibition was -7.6% (inactive).

As to `CCCCSc1nnc2c(n1)OC=Nc1ccccc1-2`, the inhibition is -1.35% (inactive).

With `Cc1ccc2c(c1)NC(=O)[C@@]1(C)[C@@H](c3ccccc3)[C@H]3COc4ccc(Cl)cc4[C@@H]3N1C2=O`, the inhibition is -11.9% (inactive).

For `Cn1nc(C(F)(F)F)c(C(=O)Nc2cccc(C(F)(F)F)c2)c1SCc1ccc(Cl)cc1`, the inhibition is 56.3% (active).

`Cn1nccc1CNC(=O)c1ccnn1C`: the inhibition is 7.66% (inactive).

Consider `O=C(NCCc1c[nH]c2ccc(Cl)cc12)c1ccc([N+](=O)[O-])cc1`, for which the inhibition was 8.94% (inactive).

In the case of `CCCN1C(=O)C(NS(=O)(=O)c2ccc(N)cc2)(C(F)(F)F)C(C(=O)OC)=C1C` (stereo not drawn), the inhibition is -9.93% (inactive).

As for `COc1ccc(N2CCC(CNC(=S)Nc3c(C)cccc3C)C2)cc1` (stereo not drawn), the inhibition was -5.49% (inactive).

As to `COc1ccc(OC)c(-c2csc(NC(=O)COC(=O)C3CC3)n2)c1`, the inhibition was -16.7% (inactive).

Consider `CC(=O)NC(CC(=O)O)c1ccc(F)cc1` (stereo not drawn), for which the inhibition is 14.5% (inactive).

Take `COc1ccc(-c2csc(NC(=O)COC(=O)Cc3ccc(Cl)cc3Cl)n2)cc1`: the inhibition was -7.84% (inactive).

On to `Cc1ccc(CN(Cc2cccnc2)C(=S)Nc2cccc(Cl)c2C)cc1`, for which the inhibition was -2.11% (inactive).

Turning to `CCCc1ccc(C(=O)COC(=O)CN2C(=O)NC3(CCCCC3C)C2=O)cc1` (stereo not drawn), the inhibition was -23.9% (inactive).

As for `CN(Cc1cccnc1)C(=O)c1cc(COc2ccc3ncccc3c2)on1`, the inhibition is 41.8% (active).

Regarding `CC(=O)Oc1ccccc1C(=O)Nc1ncc([N+](=O)[O-])s1`, the inhibition was 39% (active).

On to `CCOC(=O)C1=CN(Cc2ccc(Br)cc2)S(=O)(=O)N(C)C1C` (stereo not drawn), for which the inhibition was -13.1% (inactive).

`CCOC(=O)[C@H]1[C@H]2COc3ccccc3[C@@H]2N2C(=O)CN(Cc3ccccc3)C(=O)[C@@]12C`: the inhibition is -31.8% (inactive).

With `O=C(NCCN=C1NS(=O)(=O)c2ccccc21)c1ccc(S(=O)(=O)N2CCOCC2)cc1`, the inhibition is -2.4% (inactive).

As for `O=C(C1CC(=O)N(c2ccc(F)cc2)C1)N1CCN(c2ccccc2)CC1` (stereo not drawn), the inhibition was -3.64% (inactive).

With `CN(C)/C=C(/C(=O)c1ccc(Cl)c(Cl)c1)c1nnnn1-c1ccccc1`, the inhibition is 4.24% (inactive).

In the case of `CC1(C)C=Cc2c(ccc3c2OC[C@@H](c2ccc(O)cc2O)C3)O1`, the inhibition was 94.3% (active).

Turning to `CCC(=O)N1CCN(c2ccccc2NC(=O)COc2cccc(C)c2C)CC1`, the inhibition is -26.9% (inactive).

Consider `CCN(CC)C(=O)c1sc(NC(=O)c2ccco2)c(C#N)c1C`, for which the inhibition is -6.79% (inactive).

In the case of `CC(=O)Nc1ccccc1Sc1ccc2c3c(cccc13)C(=O)N(c1ccc(C)cc1)C2=O`, the inhibition is -4.4% (inactive).

On to `CCCCn1c(SCC(=O)N2CCC(C(=O)OCC)CC2)nc2cc(S(N)(=O)=O)ccc21`, for which the inhibition was -21.9% (inactive).

Consider `CC(C)=CCN1CCN(CCCc2ccccc2)CC1CCO` (stereo not drawn), for which the inhibition is -8.88% (inactive).

Turning to `Cc1ccc(S(=O)(=O)N2CCN(C(=O)COC(=O)c3c(C)noc3C)CC2)c(C)c1`, the inhibition is -5.91% (inactive).

On to `O=S(N1CCCCCC1)C12CC3CC(CC(C3)C1)C2` (stereo not drawn), for which the inhibition is -6.89% (inactive).

Consider `CC(=O)c1c(C)[nH]c(C(=O)OCC(=O)Nc2sc3c(c2C#N)CCCC3)c1C`, for which the inhibition is 33.6% (active).

`CC[C@]1(O)C[C@@H]2CN(CCc3c([nH]c4ccccc34)[C@@](C(=O)OC)(c3cc4c(cc3OC)N(C)[C@H]3[C@@](O)(C(=O)OC)[C@H](OC(C)=O)[C@]5(CC)C=CCN6CC[C@]43[C@@H]65)C2)C1`: the inhibition was -20.6% (inactive).

As to `COc1ccc(C(=O)OCC(=O)c2cc(C)n(CC3CCCO3)c2C)cc1[N+](=O)[O-]` (stereo not drawn), the inhibition is -4.71% (inactive).

For `O=Cc1c(Cl)cccc1Cl`, the inhibition was -9.8% (inactive).

With `O=C(/C=C/c1ccc(F)cc1)Nc1cccc(S(=O)(=O)Nc2cccc(C(F)(F)F)c2)c1`, the inhibition is -1.97% (inactive).

Consider `COc1cc(OC)c(-n2cc(-c3ccc(Cl)cc3)[nH]c2=O)cc1Cl`, for which the inhibition is 39.3% (active).

On to `CC(=O)N(O)CCCCCNC(=O)CCC(=O)N(O)CCCCCNC(=O)CCC(=O)N(O)CCCCCNC(=O)CCC(=O)O`, for which the inhibition is -0.82% (inactive).

In the case of `CCOc1cccc(C(=O)Nc2nnc(-c3cccs3)s2)c1`, the inhibition was -10.2% (inactive).

In the case of `Oc1c(Cl)cc(Cl)c(Cl)c1Cc1c(O)c(Cl)cc(Cl)c1Cl`, the inhibition was 70.6% (active).

(Values after PubChem BioAssay AID463079 (The Scripps Research Institute Molecular Screening Center, 2010).)
